In experiment [1] the target is T1, Neuronal acetylcholine receptor; alpha4/beta2 (Homo sapiens, UniProt P17787+P43681). Kind of experiment: Agonist activity at human alpha4beta2 nAChR expressed in HEK293 cells assessed as intracellular calcium level by FLIPR assay. The class given is functional, cell-based. The method, boiled down:
(§1)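 HEK-293 cells stably expressing human α4β2 (subunits cloned from IMR32) were grown in DMEM with 10% FBS at 37 °C and 5% CO2. They were plated on poly-D-lysine for 24 h, then loaded with 2 µM fluo-4/AM for 1.5 h at room temperature. Cells were washed into NMDG Ringer (10 mM CaCl2, pH 7.4) and read by FLIPR at 100 pM–100 µM. Background-subtracted responses were normalized to 100 µM (-)-nicotine, giving pEC50 and maximal efficacy; n = 4-8.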
In general terms: A change in cytosolic calcium serves as a functional read-out for many receptors and channels.

In experiment [2] the target is T1, Neuronal acetylcholine receptor; alpha4/beta2. Nature of the experiment: Intrinsic activity at human alpha4beta2 nAChR expressed in HEK293 cells assessed as intracellular calcium level by FLIPR assay relative to (-)nicotine. The experiment is classed as cell-based. The method, boiled down:
as §1

Experiment [3] shares this target. Nature of the experiment: Displacement of [3H]cytisine from human alpha4beta2 nAChR expressed in HEK293 cells. The experiment is classed as cell-based. In general terms: In a radioligand displacement assay an active substance lowers the binding of a labelled ligand.

T1 sequence (P17787 whole entry): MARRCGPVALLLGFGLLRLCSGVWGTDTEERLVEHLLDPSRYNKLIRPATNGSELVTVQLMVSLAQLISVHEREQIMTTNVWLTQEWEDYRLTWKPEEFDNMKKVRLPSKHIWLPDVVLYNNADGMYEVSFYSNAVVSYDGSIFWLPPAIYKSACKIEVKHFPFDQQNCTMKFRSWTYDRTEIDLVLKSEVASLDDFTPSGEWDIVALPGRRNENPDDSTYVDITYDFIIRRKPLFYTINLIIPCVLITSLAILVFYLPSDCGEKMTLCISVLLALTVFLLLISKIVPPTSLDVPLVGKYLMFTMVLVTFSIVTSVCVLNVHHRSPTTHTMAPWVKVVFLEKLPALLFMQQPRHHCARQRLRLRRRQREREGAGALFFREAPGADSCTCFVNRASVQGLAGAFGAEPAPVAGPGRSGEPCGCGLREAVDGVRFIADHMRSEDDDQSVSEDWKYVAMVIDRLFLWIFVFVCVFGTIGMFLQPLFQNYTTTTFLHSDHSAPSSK
T1 sequence (P43681 whole entry): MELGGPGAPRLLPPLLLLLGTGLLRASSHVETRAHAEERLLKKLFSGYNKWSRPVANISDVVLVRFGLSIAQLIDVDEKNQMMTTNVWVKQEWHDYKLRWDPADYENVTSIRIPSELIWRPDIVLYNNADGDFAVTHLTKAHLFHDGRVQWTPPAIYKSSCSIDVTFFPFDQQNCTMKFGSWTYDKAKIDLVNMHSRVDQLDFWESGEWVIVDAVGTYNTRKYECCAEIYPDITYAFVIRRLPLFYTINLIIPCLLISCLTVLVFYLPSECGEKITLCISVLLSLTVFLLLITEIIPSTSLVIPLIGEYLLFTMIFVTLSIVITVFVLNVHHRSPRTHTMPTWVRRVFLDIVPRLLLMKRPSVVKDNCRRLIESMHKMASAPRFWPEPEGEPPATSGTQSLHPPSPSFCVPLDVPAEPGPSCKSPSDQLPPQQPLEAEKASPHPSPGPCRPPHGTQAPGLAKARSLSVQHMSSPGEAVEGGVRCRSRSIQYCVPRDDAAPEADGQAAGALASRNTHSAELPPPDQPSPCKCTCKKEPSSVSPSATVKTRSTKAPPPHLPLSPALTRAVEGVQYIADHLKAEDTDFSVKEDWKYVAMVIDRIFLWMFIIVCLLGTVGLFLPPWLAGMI

Regarding `Oc1cncc(N2CCCNCC2)c1`, the half-maximal effective concentration (EC50) in experiment [1] is 141 nM. Further, the Efficacy in experiment [2] turned out to be 120%. Besides, in experiment [3], the half-inhibitory concentration (IC50) is 2.4 nM.
The like results for `C/C=C\Oc1cncc(N2CCCNCC2)c1` were, in that order, 2090 nM, 45% and 1.29 nM.
The corresponding values for `c1ccc2ncc(N3CCCNCC3)cc2c1` are 3630 nM, 33% and 6.61 nM.
For the compound `COc1cc(N2CCCNCC2)cnc1Cl`, the half-maximal effective concentration (EC50) in experiment [1] is 91.2 nM. Also, the Efficacy in experiment [2] stood at 116%. This compound also showed an IC50 in experiment [3] of 0.676 nM.
The like results for `Brc1ccc(N2CCNCC2)cn1` were, in that order, 2510 nM, 129% and 182 nM.
As for `C=COc1cncc(N2CCNCC2)c1`, the EC50 in experiment [1] was 7590 nM. Moreover, the Efficacy in experiment [2] is 18%. For the same compound, the IC50 in experiment [3] is 191 nM.
The like results for `Brc1cncc(N2CCCNCCC2)c1` were, in that order, 182 nM, 73% and 2.82 nM.
Regarding `Clc1cncc(N2CCNCC2)c1`, the EC50 in experiment [1] was 22900 nM. Moreover, the Efficacy in experiment [2] amounted to 41%.
Turning to `Clc1ncc(N2CCNCC2)cc1Br`, in experiment [1], the EC50 is 7940 nM. Also, in experiment [2], the Efficacy is 98%. In experiment [3], the half-inhibitory concentration (IC50) was 229 nM.
Turning to `COc1cncc(N2CCCNCC2)c1`, in experiment [1], the EC50 was 1410 nM. In addition, the Efficacy in experiment [2] was 66%. Besides, in experiment [3], the IC50 was 1.91 nM.
`c1cncc(N2CCCNCCC2)c1`: the 50% effective concentration (EC50) in experiment [1] was 36.3 nM. Further, the Efficacy in experiment [2] was found to be 78%. The IC50 in experiment [3] was 0.891 nM.
Regarding `C=COc1cncc(N2CCCNCC2)c1`, in experiment [1], the concentration giving a half-maximal response (EC50) was 1100 nM. The Efficacy in experiment [2] amounted to 61%. The same compound showed an IC50 in experiment [3] of 5.01 nM.
For the compound `C=COc1cc(N2CCCNCC2)cnc1Br`, the EC50 in experiment [1] is 110 nM. Also, the Efficacy in experiment [2] amounted to 80%. Moreover, in experiment [3], the IC50 was 0.646 nM.
`c1cncc(OC[C@@H]2CCN2)c1`: the concentration for half-maximal inhibition (IC50) in experiment [3] was 1.51 nM.
As to `Oc1cc(N2CCCNCC2)cnc1I`, the EC50 in experiment [1] is 479 nM. Also, the Efficacy in experiment [2] came out at 104%. In experiment [3], this compound showed an IC50 of 21.9 nM.
The like results for `COc1ccc(N2CCCNCC2)cn1` were, in that order, 11000 nM, 88% and 170 nM.
The corresponding values for `Clc1cncc(N2CCCNCCC2)c1` are 170 nM, 103% and 2 nM.
The corresponding values for `COc1cncc(N2CCCNCCC2)c1` are 120 nM, 89% and 1 nM.
Take `C1=C(c2cccnc2)CC2CCC1N2` (stereo not drawn): the EC50 in experiment [1] is 1000 nM. Further, the Efficacy in experiment [2] stood at 66%. Also, the half-inhibitory concentration (IC50) in experiment [3] was 6.76 nM.
The corresponding values for `C1=C(c2cccnc2)CC2CCCC1N2` (stereo not drawn) are 1200 nM, 34% and 4.47 nM.
The corresponding values for `c1cncc(OC2CCCNC2)c1` (stereo not drawn) are 32400 nM, 22% and 191 nM.
As for `c1cncc(N2CCCNCC2)c1`, the half-maximal effective concentration (EC50) in experiment [1] is 229 nM. Moreover, the Efficacy in experiment [2] stood at 94%.
For `Cc1ncc(N2CCNCC2)cc1Cl`, the half-maximal effective concentration (EC50) in experiment [1] was 26900 nM. The Efficacy in experiment [2] worked out at 74%. Besides, the IC50 in experiment [3] was 525 nM.
The like results for `Clc1cncc(OC2CCCNC2)c1` (stereo not drawn) were, in that order, 1410 nM, 15% and 240 nM.
In the case of `COc1cc(N2CCNCC2)cnc1Br`, the concentration giving a half-maximal response (EC50) in experiment [1] was 17000 nM. In addition, in experiment [2], the Efficacy was 68%.
For `CCOc1cc(N2CCCNCC2)cnc1Br`, the concentration for a half-maximal effect (EC50) in experiment [1] was 257 nM. For the same compound, the Efficacy in experiment [2] is 78%. Besides, the concentration for half-maximal inhibition (IC50) in experiment [3] is 0.871 nM.
The like results for `CCSc1ccc(N2CCCNCC2)cn1` were, in that order, 4470 nM, 53% and 170 nM.
Regarding `Brc1ccc(N2CCCNCCC2)cn1`, the 50% effective concentration (EC50) in experiment [1] is 1.29 nM. Besides, the Efficacy in experiment [2] was determined as 139%. For the same compound, in experiment [3], the IC50 was 0.447 nM.
The like results for `Clc1ncc(N2CCCNCC2)cc1Br` were, in that order, 57.5 nM, 85% and 1.41 nM.
With `COc1cncc(C2=CC3CCCC(C2)N3)c1` (stereo not drawn), in experiment [1], the concentration for a half-maximal effect (EC50) was 4370 nM. For the same compound, in experiment [2], the Efficacy turned out to be 13%. Moreover, the half-maximal inhibitory concentration (IC50) in experiment [3] was 3.02 nM.
The corresponding values for `c1cncc(OC2CCNC2)c1` (stereo not drawn) are 28800 nM, 54% and 100 nM.
Regarding `Brc1ccc(N2CCCNCC2)cn1`, in experiment [1], the EC50 was 64.6 nM. Besides, the Efficacy in experiment [2] amounted to 88%. Moreover, the IC50 in experiment [3] is 1 nM.
The corresponding values for `NC(=O)c1cncc(N2CCCNCC2)c1` are 12900 nM, 56% and 20 nM.
The corresponding values for `COCCOc1cncc(N2CCCNCC2)c1` are 8710 nM, 42% and 2.4 nM.
Turning to `C=COc1cc(N2CCCNCCC2)cnc1Br`, in experiment [1], the EC50 was 240 nM. Moreover, the Efficacy in experiment [2] was 90%. In experiment [3], this compound had a half-inhibitory concentration (IC50) of 0.38 nM.
The corresponding values for `Clc1cc(N2CCCNCC2)cnc1Br` are 15.1 nM, 102% and 1.41 nM.

By EC50 is commonly meant the concentration at which the effect is half-maximal. The IC50 is the point on the concentration scale where inhibition reaches its midpoint.

For the origin of these results see ChEMBL document CHEMBL1153405, “Complementary three-dimensional quantitative structure-activity relationship modeling of binding affinity and functional potency: a study on alpha4beta2 nicotinic ligands” (J Med Chem, 2009).
